What was measured:
[1] = tested on: MDCK-II; conditions: Homo sapiens, 3.7 uM
[2] = tested on: Plasma; experiment: Drug concentration in Sprague-Dawley rat plasma assessed as radiometabolites at 74 +/- 23 MBq after 30 mins by SPE assay relative to total plasma concentration; assay type: ADME, cell-free; conditions: 0.5 h
How it was run: (§1)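 Female Sprague Dawley rats (n=3, isoflurane, no PET) given [18F] tracer i.v. (74±23 MBq). Blood drawn at 10, 20, 30 min and terminally at 40 min. Plasma centrifuged and run through SPE. Polar radiometabolites are counted as fractions 1+2 by gamma counter, as % of total plasma activity. At 40 min the MeOH fraction also went to reversed-phase HPLC.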

[3] = tested on: Plasma; experiment: Drug concentration in Sprague-Dawley rat plasma assessed as radiometabolites at 74 +/- 23 MBq after 40 mins by SPE assay relative to total plasma concentration; assay type: ADME, cell-free
How it was run: as §1

[4] = Drug uptake in Sprague-Dawley rat humerus after 1.8 mins in presence of 5 mg/kg elacridar; assay type: ADME, organism-based; set-up: dose 5 mg/kg; conditions: in vivo, 0.03 h
How it was run: (§2)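 Isoflurane-anaesthetised female Sprague Dawley rats (n=3, warmed about 38°C), femoral catheters. [18F] tracer given i.v. (33±3 MBq), followed by a dynamic 150 min microPET scan. […] Whole brain or humerus outlined on summation images; time-activity curves given as SUV (mean±SD).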

[5] = Drug uptake in Sprague-Dawley rat humerus after 140 mins in presence of 5 mg/kg elacridar; assay type: ADME, organism-based; set-up: dose 5 mg/kg; conditions: in vivo
How it was run: as §2

[6] = Ratio of drug level in brain to blood in wild-type mouse; assay type: ADME, tissue-based
How it was run: (§3)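 Female FVB wild-type and Mdr1a/b(−/−)Bcrp1(−/−) mice (n=3 each), isoflurane-anaesthetised. [18F] tracer given via tail vein (6±1 MBq), 60 min dynamic microPET. Brain SUV at 50-60 min divided by whole-blood SUV; blood taken retro-orbitally at scan end and gamma-counted. Groups compared by 2-tailed t-test.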

[7] = Ratio of drug level in brain to blood in Mdr1a/b(-/-)/Bcrp1(-/-) mouse; assay type: ADME, tissue-based
How it was run: as §3

[8] = tested on: Plasma; experiment: Drug concentration in Sprague-Dawley rat plasma assessed as radiometabolites at 74 +/- 23 MBq after 20 mins by SPE assay relative to total plasma concentration; assay type: ADME, cell-free
How it was run: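 Female Sprague-Dawley rats (n=3) under isoflurane, given i.v. [18F]-tracer (74±23 MBq, 17.2±3.9 nmol or 37±10 μg/kg unlabelled) without PET imaging. Arterial blood was drawn at 10, 20 and 30 min, with a terminal sample at 40 min. Plasma was obtained by centrifugation (3000×g, 5 min) and run through solid-phase extraction. The plasma, H2O and MeOH fractions were gamma-counted. Polar radiometabolites (fractions 1+2) are given as % of total plasma activity.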

[9] = tested on: Brain; experiment: Drug uptake in Sprague-Dawley rat brain at 33 +/- 3 MBq, iv administered 60 mins before 5 mg/kg, iv elacridar injection measured after 140 mins; assay type: ADME, organism-based; set-up: dose 5 mg/kg, route intravenous; conditions: in vivo
How it was run: as §2

[10] = tested on: Brain; experiment: Drug uptake in Sprague-Dawley rat brain at 33 +/- 3 MBq, iv administered 60 mins before 5 mg/kg, iv elacridar injection measured after 25 mins; assay type: ADME, organism-based; set-up: dose 5 mg/kg, route intravenous; conditions: in vivo
How it was run: as §2

[11] = tested on: Brain; experiment: Drug uptake in Sprague-Dawley rat brain after 40 mins by reversed-phase HPLC; assay type: ADME, tissue-based; conditions: in vivo
How it was run: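 Same rat group (n=3) injected i.v. with [18F] tracer and sacrificed at 40 min. Brain washed with ice-cold H2O, homogenized in 0.9% NaCl and extracted with CH3CN. Supernatant diluted 1:1 with 0.1% TFA and analysed by reversed-phase HPLC with UV 257 nm and radioactivity detection. Value is unchanged tracer as % of total brain radioactivity.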

[12] = tested on: Plasma; experiment: Drug concentration in Sprague-Dawley rat plasma assessed as radiometabolites at 74 +/- 23 MBq after 10 mins by SPE assay relative to total plasma concentration; assay type: ADME, cell-free
How it was run: as §1

[13] = tested on: Brain; experiment: Drug uptake in Sprague-Dawley rat brain at 33 +/- 3 MBq, iv administered 60 mins before 5 mg/kg, iv elacridar injection measured after 0.9 to 1.3 mins; assay type: ADME, organism-based; set-up: dose 5 mg/kg, route intravenous; conditions: in vivo
How it was run: as §2

[14] = Inhibition of human Pgp overexpressed in […]-MDR1 cells assessed as inhibition of R123 efflux after 60 mins; assay type: cell-based, MDCK-II; conditions: 1 h

Work on COc1cc2c(cc1OC)CN(CCc1ccc(NC(=O)c3cccc4c(=O)c5cccc(OC)c5[nH]c34)cc1)CC2 yielded an inhibition [1] of 100%.
COc1cc2c(cc1OC)CN(CCc1ccc(NC(=O)c3ccc([18F])c4c(=O)c5cccc(OC)c5[nH]c34)cc1)CC2 gave a Cp [2] of 12%, a Cp [3] of 13% and an SUV [4] of 1.42. For the same molecule, the SUV [5] was 4.59, the Kp [6] was 1.5 and the Kp [7] was 11.6. For the same molecule, the Cp [8] was 6%, the SUV [9] was 1.14 and the SUV [10] was 0.14. The Drug uptake [11] was 93%, the Cp [12] was 6% and the SUV [13] was 0.46.
Work on COc1cc2c(cc1OC)CN(CCc1ccc(NC(=O)c3ccc([N+](=O)[O-])c4c(=O)c5cccc(OC)c5[nH]c34)cc1)CC2 yielded an IC50 [14] of 1600 nM.
Work on COc1cc2c(cc1OC)CN(CCc1ccc(NC(=O)c3cc(F)cc4c(=O)c5cccc(OC)c5[nH]c34)cc1)CC2 yielded an IC50 [14] of 600 nM.
Work on COc1cc2c(cc1OC)CN(CCc1ccc(NC(=O)c3ccc(Cl)c4c(=O)c5cccc(OC)c5[nH]c34)cc1)CC2 yielded an IC50 [14] of 3800 nM.
COc1cc2c(cc1OC)CN(CCc1ccc(NC(=O)c3ccc(F)c4c(=O)c5cccc(OC)c5[nH]c34)cc1)CC2 showed an IC50 [14] of 1700 nM.
Molecule COc1cc2c(cc1OC)CN(CCc1ccc(NC(=O)c3cc(Cl)cc4c(=O)c5cccc(OC)c5[nH]c34)cc1)CC2 has an IC50 [14] of 1400 nM.
